# High-throughput results from PubChem BioAssay.
# Only some compounds are listed: those with a hit (about 2.4% of all), similar ones and a draw of the others.
# beta cell repl = inducers of MIN6 beta-cell proliferation, primary screen, ATP luminescence, uHTS | MIN6 cells proliferation, ATPlite luminescence, 48 h; cells starved in 0.2% serum; 100% = growth in 10% serum | proliferation, % at 10 µM | 330,000 tested, 0.29% active | AID 2380, 2010;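 active means compounds whose signal lies at least 3.5 SD above the mean of all wells on their plate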;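 further: 0% = DMSO-treated cells in low-serum medium and 100% = 10% serum control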
# Myeloid diff MLP = induction of myeloid progenitor differentiation, primary screen, cell-based, flow cytometry, MLPCN library; ER-HoxA9 myeloid progenitors, lysozyme-GFP differentiation; 360,000 tested, 1% active; calls only at 10 µM; AID 624256, 2012;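 active means normalized GFP-positive differentiation at or above the plate's own cutoff, the solvent-only control mean plus 3 SD; inconclusive means no clear call, values can overlap the other calls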;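 further: cells exposed to compound for four days before flow analysis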
# DAGLB inhibitor = DAGLB lipase inhibitors, primary screen, biochemical, fluorescence, HTS. Diacylglycerol lipase-beta (Homo sapiens), Q8NCG7. HEK293T DAGLB membrane lysate, EnzChek fluorogenic substrate. inhibition, % at 5.17 µM. 340,000 tested, 0.059% active; in the data active means inhibition above about 34%;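 further: 0% = enzyme with vehicle and 100% = wells lacking enzyme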
# MT1-MMP act inh = blockers of MT1-MMP proenzyme processing, primary screen, HT1080 RFP-PRO-GFP cells, GFP/RFP fluorescence; GFP/RFP ratio fluorescence, overnight; percent of plate control window, DMSO zero; AID 651647, 2012; 360,000 tested, 0.061% active; GFP/RFP ratio change, % at 20 µM;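 active means GFP/RFP ratio change of at least 30% with cell ATP level not reduced by more than half and red fluorescence within 50% of control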
#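 Assay system – RFP-PRO-GFP reporter HT1080 cells · Compound dosing – single dose of 20 µM compound, 1% DMSO final · Incubation – overnight compound exposure at 37 °C · Measure – GFP/RFP fluorescence ratio · Benchmarks – DMSO wells and RFP-L50D-GFP cells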
# NRP1-CendR mod = modulators of CendR peptide binding to NRP-1, primary screen, biochemical, fluorescence polarization, uHTS; inhibition, % at 25 µM; 360,000 tested, 0.85% active; AID 602438, 2012; Neuropilin-1 (Homo sapiens), O14786; FAM-RPARPAR peptide binding to NRP-1;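 active means inhibition or corrected inhibition above about 18%, plus a signal ratio from 0.5 to 1.5, limit read from the data, passing the limit was not always enough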
# Target sequence (O14786 whole entry, looked up): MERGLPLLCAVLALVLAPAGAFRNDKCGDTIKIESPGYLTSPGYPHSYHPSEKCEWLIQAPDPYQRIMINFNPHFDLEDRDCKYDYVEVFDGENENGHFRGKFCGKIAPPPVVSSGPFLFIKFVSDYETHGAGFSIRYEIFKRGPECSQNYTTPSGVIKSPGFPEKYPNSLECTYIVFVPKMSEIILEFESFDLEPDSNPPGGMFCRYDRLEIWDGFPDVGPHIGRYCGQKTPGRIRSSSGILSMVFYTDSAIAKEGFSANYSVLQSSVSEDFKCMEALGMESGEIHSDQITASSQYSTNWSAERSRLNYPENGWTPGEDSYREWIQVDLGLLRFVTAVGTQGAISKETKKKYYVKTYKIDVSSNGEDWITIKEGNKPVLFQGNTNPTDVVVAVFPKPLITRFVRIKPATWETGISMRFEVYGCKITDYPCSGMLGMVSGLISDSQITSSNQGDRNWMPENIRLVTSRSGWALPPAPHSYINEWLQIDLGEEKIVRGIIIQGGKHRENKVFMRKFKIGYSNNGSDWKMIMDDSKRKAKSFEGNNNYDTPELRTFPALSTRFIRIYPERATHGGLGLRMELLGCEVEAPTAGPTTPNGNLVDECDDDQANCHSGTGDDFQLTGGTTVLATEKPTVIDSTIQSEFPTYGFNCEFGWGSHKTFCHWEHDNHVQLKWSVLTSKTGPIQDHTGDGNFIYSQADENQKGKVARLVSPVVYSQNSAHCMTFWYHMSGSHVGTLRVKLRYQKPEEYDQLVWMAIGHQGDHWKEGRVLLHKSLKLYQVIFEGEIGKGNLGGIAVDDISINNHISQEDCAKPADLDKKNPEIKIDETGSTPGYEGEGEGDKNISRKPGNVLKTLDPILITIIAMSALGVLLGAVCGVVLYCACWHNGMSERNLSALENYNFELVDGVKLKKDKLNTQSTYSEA
# SENP1 FRET inh = human SENP1 catalytic domain inhibitors, primary screen, biochemical, FRET, uHTS; Sentrin-specific protease 1 (Homo sapiens), Q9P0U3; recombinant SENP1 catalytic domain, CyPet-SUMO1-YPet FRET cleavage; inhibition, % at 10 µM; 360,000 tested, 0.21% active;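 active means inhibition at least 30% at 10 µM, raw YFP signal under a set limit, fluorescence ratio 0.5 to 1.5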;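 further: 0% = enzyme with DMSO and 100% = no enzyme wells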
#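 system = hSENP1 catalytic domain, recombinant | reagent = SFCypet-SUMO1-SFYpet substrate at 25 nM | doses = one dose per compound, 10 µM, 0.5% DMSO | incubation = enzyme reaction for 50 min at room temperature, dark | measured by = FRET, CFP and YFP emission | controls = no-enzyme low, enzyme-DMSO high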
# SENP1 inh conf = human SENP1 catalytic domain inhibitors, confirmation, biochemical, FRET endpoint, single concentration | shares compounds with SENP1 FRET inh | recombinant SENP1, CyPet-SUMO1-YPet FRET cleavage | inhibition, % at 10 µM | 520 tested, 34% active; in the data active means inhibition mostly above about 35%, no sharp cut-off; inactive means mostly below about 32%;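 further: 0% = enzyme with DMSO and 100% = no enzyme control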
# SENP1 kin conf = human SENP1 catalytic domain inhibitors, confirmation, biochemical, kinetic FRET, single concentration; 520 tested, 26% active; inhibition, % at 10 µM; shares compounds with SENP1 FRET inh; recombinant SENP1, CyPet-SUMO1-YPet FRET kinetic cleavage; in the data active means inhibition mostly above about 32%, no sharp cut-off; inactive means mostly below about 29%;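 further: 0% = DMSO with enzyme and 100% = no enzyme substrate only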
# * = called active by the depositor; i = inactive; ? = inconclusive; . = no result given; + = active, no number.
SMILES,beta cell repl,Myeloid diff MLP,DAGLB inhibitor,MT1-MMP act inh,NRP1-CendR mod,SENP1 FRET inh,SENP1 inh conf,SENP1 kin conf
COc1ccccc1CN1CC(C(=O)NCCc2ncccc2C)CCC1=O (stereo unspecified),-3,i,-2,-4,6,2,.,.
CCOC(=O)C1=C(C)N=c2sc(=Cc3cc(Cl)c(OCC(=O)O)c(Cl)c3)c(=O)n2C1c1cccc(OC)c1 (stereo unspecified),.,+,.,-92,-252,52*,51*,35*
Cc1ccc2c(c1)c(C)c(C)n2CC(O)Cn1nc(C)cc1C (stereo unspecified),-3,i,-1,-4,-16,7,.,.
COc1ccc(-c2ccc3c(c2)S(=O)(=O)c2cccc(C(=O)NCc4cc(C)oc4C(F)(F)F)c2C3=O)cc1OC,-2,i,2,-10,-51,59*,44*,34*
Cc1cc(OCC(=O)Nc2ccc(N3CCN(C(=O)c4ccco4)CC3)cc2)cc(C)c1Cl,-2,.,4,8,-4,3,.,.
Nc1c(-c2ccc(C(F)(F)F)cc2)nc2ncccn12,.,i,.,0,-1,53*,16,9
Cc1cccc(C)c1NC(=O)C1C(c2ccccc2)=Nc2ccccc2N1C(=O)c1cnccn1 (stereo unspecified),.,i,.,-6,-14,37*,16,15
COc1cnc(SCc2c(Cl)cccc2Cl)nc1Cl,-6,i,-12,-7,-19,-1,.,.
CN(C(=O)COC(=O)c1cnc(Cl)c(Cl)c1)C1CCS(=O)(=O)C1 (stereo unspecified),2,i,-1,1,-4,1,.,.
O=[N+]([O-])c1ccc(-n2cc(-c3ccccc3)nn2)cc1,0,i,-10,3,0,3,.,.
O=C(CCNC(=O)c1ccccc1Cl)Nc1cccc(S(=O)(=O)N2CCOCC2)c1,-3,i,-2,2,1,2,.,.
Cn1c2ccccc2c2cc(C(=O)OCC(=O)N3CC(=O)Nc4ccccc43)sc21,0,i,-2,-20,-42,35*,15,28
CC(C)C(NC(=O)C12CC3CC(CC(C3)C1)C2)C(=O)N/N=C/C1=C(N2CCOCC2)C(=C\c2ccc([N+](=O)[O-])cc2)/CC1 (stereo unspecified),-5,+,0,-24,-9,75*,24,7
Cc1cc(C)n2ncc(/C(N)=N/OC(=O)Nc3ccc(Cl)cc3)c2n1,-2,i,.,5,1,2,.,.
C=CCOCCN1C(=O)C2C(c3ccccc3)C=CC(c3ccccc3)C2C1=O (stereo unspecified),-2,i,0,-16,1,66*,76*,61*
O=C(OCc1ccc(O)cc1)c1c(-c2ccsc2)oc2ccc(N3CCOCC3)cc12,-8,i,-23,-1,9,36*,19,21
CCOC(=O)C(C)N1c2cccc3cccc(c23)S1(=O)=O (stereo unspecified),.,i,-2,17,-10,-2,.,.
O=C(CN1CCSC1=NCc1ccccc1)c1ccc(Cl)c(Cl)c1,-6,i,-6,-5,-15,40*,-13,-5
COc1ccc2nc(SCC(=O)Nc3cc(C)on3)c(C#N)cc2c1,3,.,0,-32,-12,48*,-37,13
CC(=O)N1CCN(C(=O)c2cc3ccccc3o2)CC1,0,i,0,-1,10,1,.,.
O=C(Oc1ccc(NC2=NS(=O)(=O)c3ccccc32)cc1)c1cccnc1,-3,i,-1,6,-2,2,.,.
